# ARFGAP1 inh – inhibits rat ARF GTPase activating protein 1; Q62848; Arfgap1-stimulated ARF1 GTP hydrolysis, GDP FP detection; inhibition, % at 16.5 µM; actives 0.26% (n = 360,000); AID 651572;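 active = inhibition above a per-plate limit, mean inhibition of low control wells plus 3 SD, cut at about 25% in these data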;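 note: 0% = DMSO wells with enzyme and 100% = wells lacking Arfgap1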
# Target sequence (Q62848 1-136 limits assumed): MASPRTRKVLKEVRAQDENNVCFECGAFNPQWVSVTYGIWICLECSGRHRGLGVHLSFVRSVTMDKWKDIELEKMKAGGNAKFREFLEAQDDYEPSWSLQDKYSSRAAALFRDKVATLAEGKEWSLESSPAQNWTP
#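 Assay system: Rat Arfgap1 GAP domain (His6, aa 1-136), purified enzyme | Buffer or medium: HEPES 25 mM pH 7.5, NaCl 150 mM, MgCl2, DTT | Schedule: GTP hydrolysis reaction 2 h at 25 °C | Signal: FP of antibody-bound GDP Alexa 633 tracer, ex 620/em 688 nm | Measure: Percent inhibition of Arfgap1-stimulated GTP hydrolysis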
# PAFAH1B3 inh – blocks human PAF acetylhydrolase 1B catalytic subunit 3 | actives 0.28% (n = 340,000) | Q15102 | inhibition, % at 3.39 µM | recombinant PAFAH1B3, FP-rhodamine probe, fluorescence polarization;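 active = inhibition above the screen-wide average of all tested compounds plus 3 SD, cut at about 25% in these data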;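 note: 0% = enzyme with DMSO only and 100% = wells lacking PAFAH1B3 protein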
# Target sequence (Q15102 whole entry, looked up): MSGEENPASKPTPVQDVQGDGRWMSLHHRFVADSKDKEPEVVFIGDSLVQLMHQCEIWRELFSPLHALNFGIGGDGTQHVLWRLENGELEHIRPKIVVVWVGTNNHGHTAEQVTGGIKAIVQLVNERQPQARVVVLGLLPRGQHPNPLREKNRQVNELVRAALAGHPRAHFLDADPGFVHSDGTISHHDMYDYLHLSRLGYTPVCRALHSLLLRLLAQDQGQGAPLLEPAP
# PAFAH1B2 FP inh – PAFAH1B2 (human) inhibition. P68402. recombinant PAFAH1B2, FP-rhodamine activity probe, fluorescence polarization. inhibition, % at 3.39 µM. actives 1.2% (n = 340,000). AID 492953;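 active = inhibition above the mean of all tested compounds plus 3 SD, cut at about 24% in these data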;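 note: 0% = enzyme with DMSO and 100% = wells lacking PAFAH1B2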
# ASAP1 inh – ASAP1 ArfGAP inhibition; AID 624377; Q9ULH1; ASAP1-stimulated ARF1 GTP hydrolysis, GDP FP detection; actives 0.19% (n = 360,000); inhibition, % at 16.5 µM; in the data active = inhibition above about 25%;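 note: 0% = vehicle with enzyme and substrate and 100% = no enzyme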
# PAFAH2 FP inh – PAFAH2 (human) inhibition; Q99487; recombinant PAFAH2, FP-rhodamine activity probe, fluorescence polarization; inhibition, % at 3.39 µM; actives 0.99% (n = 340,000); AID 492956;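 active = inhibition above the mean over all tested compounds plus 3 SD, cut at about 30% in these data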;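 note: inhibitors block probe labeling of enzyme so polarization drops; 0% = enzyme with DMSO and 100% = wells lacking PAFAH2 protein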
# pPAFAH FP inh – pPAFAH (human) enzyme inhibition; Q13093; recombinant pPAFAH, FP-rhodamine probe fluorescence polarization; inhibition, % at 3.39 µM; actives 1.5% (n = 330,000);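 active = inhibition above the mean inhibition across the screen plus 3 SD, cut at about 25% in these data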;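 note: inhibitors block binding of the rhodamine activity-based probe so polarization drops; 0% = enzyme with DMSO and 100% = wells lacking pPAFAH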
# An asterisk follows results filed as active; . = not tested or not shown. Sampled rows, rich in hits. Any-hit rate of the full collection: about 2.7%.
SMILES,ARFGAP1 inh,PAFAH1B3 inh,PAFAH1B2 FP inh,ASAP1 inh,PAFAH2 FP inh,pPAFAH FP inh
COc1ccc(NS(=O)(=O)c2ccc(Cl)c(NC(=O)c3cccnc3Cl)c2)cc1,-4,0,2,13,5,30*
CCN1C(=O)N/C(=C/c2cc(C)n(Cc3ccccc3)c2C)C1=O,-3,-8,82*,-6,2,7
Cc1ccc(-c2c3c([nH]c(=S)c2C#N)CCCC3)o1,-3,8,6,-7,17,25*
CC(/C=C/c1ccco1)=N\NC(=O)c1cc(Cl)ccc1O,2,10,10,-1,17,32*
O=C(N/N=C/c1ccc(N2CCOCC2)cc1)c1ccc(NS(=O)(=O)c2cccs2)cc1,7,2,0,-4,0,7
CCOC(=O)N1CCN(CC(O)COCCC23CC4CC(CC(C4)C2)C3)CC1 (stereo not drawn),3,5,2,0,8,3
COC(=O)c1cc2c(c3c4cc(OC)ccc4n(S(=O)(=O)c4cccc(C)c4)c13)C(=O)N(C)C2,-7,.,.,-10,.,.
Cc1cc(C)c2c(c1)C1C=CCC1C(c1ccc(S(=O)(=O)N3CCOCC3)cc1)N2 (stereo not drawn),9,2,4,1,2,2
Cc1ccc(NS(=O)(=O)c2ccc(C(=O)NC3CCN(Cc4ccccc4)CC3)cc2)cc1,0,7,4,0,-4,26*
CC1CCCCC1NC(=O)CN1C(=O)NC(Cc2ccccc2)(Cc2ccccc2)C1=O (stereo not drawn),1,8,9,-1,5,5
O=C(NC(NC(=S)Nc1ccc(Cl)cc1Cl)C(Cl)(Cl)Cl)c1cccc([N+](=O)[O-])c1 (stereo not drawn),-11,-18,-13,7,-43,-49
O=C(O)c1ccc(N/N=C/C2=C(N3CCOCC3)C(=C\c3ccccc3)/CC2)cc1,-14,8,4,-3,8,28*
C[C@@H]1COc2cc(NCCO)ccc2S(=O)(=O)N1,-8,.,.,1,.,.
O=C(COC(=O)/C=C/c1c(F)cccc1Cl)NCC1CCCO1 (stereo not drawn),3,2,5,7,7,.
CC(=O)Oc1cccc(N2C(=O)c3ccc(C(=O)O)cc3C2=O)c1,6,7,2,-19,5,4
CC(=O)Nc1ccc(C(=O)OCC(=O)c2ccc(C)c([N+](=O)[O-])c2)cc1,-10,4,-2,-3,33*,-8
Cc1cc(O)cc(=O)n1-c1cccc([N+](=O)[O-])c1,-3,.,.,-1,.,.
CCC(C)N(C(=O)C(F)(F)F)C(C(=O)NC1CCCCC1)c1ccncc1 (stereo not drawn),-2,0,5,7,7,-5
COc1ccc(Cn2nnnc2C(c2cc3cccc(C)c3[nH]c2=O)N2CCN(C)CC2)cc1 (stereo not drawn),5,-1,29*,0,-4,6
NC(=O)c1ccc(NC(=O)COC(=O)c2ccc(Br)c(S(=O)(=O)N3CCOCC3)c2)cc1,2,1,1,10,5,.
CN(C)S(=O)(=O)c1ccc(C(=O)NNc2nc(-c3ccccc3)c3cc(Br)ccc3n2)cc1,-4,4,3,0,-2,30*
Cc1ccc(CNC(=O)COc2ccc(S(=O)(=O)N3CCOCC3)cc2)cc1,3,4,3,-10,-5,28*
CO[C@H]1C=CO[C@@]2(C)Oc3c(C)c(O)c4c(O)c(c(C=NN5CCN(C)CC5)c(O)c4c3C2=O)NC(=O)C(C)=CC=C[C@H](C)[C@H](O)[C@@H](C)[C@@H](O)[C@@H](C)[C@H](OC(C)=O)[C@@H]1C,14,19,3,-1,10,31*
Cc1[nH]c2ccccc2c1/C=N/NC(=O)c1cc(-c2cccs2)[nH]n1,18,22,11,25,14,27*
NC(CCCCc1ccccc1)c1cccc2ccccc12 (stereo not drawn),.,.,.,.,.,1
Cc1ccc(C(=O)N2CCN(c3ccc(NC(=S)NC(=O)Cc4ccccc4)cc3)CC2)cc1,-8,9,1,7,6,25*
Cc1cccc(NC(=O)CN2C(=O)S/C(=C\c3ccc(O)c([N+](=O)[O-])c3)C2=O)c1,-4,26*,7,3,27,29*

# Bioassay records: PubChem, The Scripps Research Institute Molecular Screening Center
